High-throughput results as filed in PubChem.
NSD2 inh: inhibitors of human histone methyltransferase NSD2; 310,000 tested, 0.54% active; NSD2 peptide methylation, AlphaScreen, 120 min; inhibition, % at 12.5 µM; O96028; in the data active = inhibition above about 50%
TDP2 inh: blocks human TDP2 phosphodiesterase activity; O95551; recombinant TDP2, T5PNP hydrolysis, p-nitrophenol absorbance 415 nm; inhibition, % at 12.8 µM; 370,000 tested, 0.34% active; AID 720702;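 active = inhibition above the mean of all tested compounds plus 3 SD, set per campaign, cut at about 25% in these data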;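 note: 0% = DMSO with enzyme and 100% = buffer with substrate but no TDP2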
Target sequence (O95551 whole entry, looked up): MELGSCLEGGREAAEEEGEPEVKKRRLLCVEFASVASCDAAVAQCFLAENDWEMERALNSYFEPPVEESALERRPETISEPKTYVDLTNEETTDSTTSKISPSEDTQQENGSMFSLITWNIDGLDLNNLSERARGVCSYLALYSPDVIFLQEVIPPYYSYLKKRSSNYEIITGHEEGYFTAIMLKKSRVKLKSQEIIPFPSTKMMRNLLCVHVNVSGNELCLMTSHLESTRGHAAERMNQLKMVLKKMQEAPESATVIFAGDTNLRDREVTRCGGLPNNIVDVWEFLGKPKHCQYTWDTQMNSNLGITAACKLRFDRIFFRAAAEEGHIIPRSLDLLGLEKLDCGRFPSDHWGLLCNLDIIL
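System – recombinant human TDP2 · Quantity – TDP2 enzyme at 120 nM final · Doses – single concentration, 12.8 µM nominal, with 1% DMSO · Incubation – 2 h at 37 °C · Measured by – epi absorbance of p-nitrophenol freed from T5PNP by hydrolysis · Read-out – % inhibition relative to enzyme-containing and enzyme-free wells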
UHRF1 MBD2 ctr: human UHRF1 methylated DNA binding inhibitors; Q96T88; UHRF1 binding to methylated oligo, TR-FRET; inhibition, % at 4.4 µM; 370,000 tested, 0.75% active; in the data active = inhibition above about 21%;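 note: UHRF1 SRA domain binding a hemimethylated CpG hairpin DNA probe; 0% = median of test compound wells and 100% = reference inhibitor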
CASP6 VEID inh: blocks human caspase-6 cleavage activity. P55212. purified caspase-6, Z-VEID-R110 cleavage fluorescence. inhibition, % at 12.5 µM. 350,000 tested, 0.53% active. AID 686996;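 active = mean inhibition across replicates at least about 35%, with every replicate also reaching that limit, limit read from the data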;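 note: 0% = median of neutral control wells and 100% = no fluorescence left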
Target sequence (P55212 24-179 limits assumed): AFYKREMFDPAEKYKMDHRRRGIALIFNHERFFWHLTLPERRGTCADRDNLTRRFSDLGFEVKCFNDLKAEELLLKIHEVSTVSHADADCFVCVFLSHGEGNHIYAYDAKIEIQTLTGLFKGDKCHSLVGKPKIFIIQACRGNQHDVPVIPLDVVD
Target sequence (P55212 194-293 limits assumed): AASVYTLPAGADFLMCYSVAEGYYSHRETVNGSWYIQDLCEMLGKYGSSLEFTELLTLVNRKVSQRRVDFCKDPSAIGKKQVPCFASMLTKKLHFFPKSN
MBD2 inh: inhibitors of human MBD2 binding to methylated oligonucleotide; TR-FRET; inhibition, % at 4.4 µM; 370,000 tested, 0.31% active; AID 686964; in the data active = inhibition above about 13%
LEDGF integ inh: blocks HIV-1 LEDGF/p75-dependent DNA integration | TR-FRET IN-LEDGF/p75 DNA integration, Eu/Cy5 | inhibition, % at 3.7 µM | 370,000 tested, 0.64% active | AID 743269;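 active = inhibition above the screen-wide mean plus 3 SD, cut at about 13% in these data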;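 note: signal is the Cy5 over europium emission ratio at 671 and 618 nm; 0% = plate median of compound wells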
Starred values were filed as active, the others as inactive; x = not tested or not shown. A selection: hits, their analogues and other compounds. The true share with any hit is near 1.8%.

SMILES | NSD2 inh | TDP2 inh | UHRF1 MBD2 ctr | CASP6 VEID inh | MBD2 inh | LEDGF integ inh
N/C(Cc1cccc2ccccc12)=N\OC(=O)c1ccccc1F | -0.4 | 10.1 | -7.8 | 41.4* | -11.2 | 4.1
CC1=C(C(N)=O)C(c2ccccc2)n2nc(-c3ccncc3)nc2N1 (centres undefined) | 8.0 | 11.4 | -2.0 | x | 0.6 | -0.3
Cc1ccc(C(=O)Nc2ccc(C(=O)O)cc2NC(=O)c2ccc(C)cc2)cc1 | 0.1 | -8.3 | -0.5 | 1.0 | 2.3 | 26.7*
Nc1c(C(=O)Nc2ccc(Br)cc2)sc2nc(-c3ccco3)ccc12 | -1.7 | 1.1 | -4.2 | x | -1.1 | 14.6*
CN1CCN(C(=O)/C(=C/c2ccccc2Cl)NC(=O)c2ccccc2)CC1 | 8.0 | 4.5 | 1.1 | 0.7 | 3.2 | 45.1*
CC(=O)c1cccc(NC(=O)N2CCCC2C(=O)Nc2cccc(C)c2)c1 (centres undefined) | 0.1 | 2.5 | 20.9* | x | 9.2 | 1.1
CCCCOc1[nH]c2nc(-c3ccco3)n(Cc3ccco3)c(=N)c2c1C#N | x | 6.7 | 6.0 | x | 0.1 | 18.7*
CO[C@H]1CN(C)C(=O)c2ccc(NC(C)=O)cc2OC[C@@H](C)N(C(=O)C2CCCCC2)C[C@H]1C | x | x | x | 1.7 | x | x
COc1ccc2c(c1)c(=O)oc1cc(OCC(=O)NC3CCCCC3)ccc12 | 3.4 | -12.2 | 24.9* | x | 10.5 | 5.2
C[C@H](CO)N1C[C@H](C)[C@H](CN(C)C(=O)Nc2ccccc2)Oc2c(NS(=O)(=O)c3ccccc3)cccc2C1=O | x | x | x | -2.6 | x | x
C/C(=N\NC(=O)c1sccc1-n1cccc1)c1cccs1 | -1.3 | -2.3 | 40.6* | x | 2.0 | -7.0
Cc1cc(Br)ccc1OCCCCNCCO | 5.7 | 5.3 | 2.6 | x | 2.4 | 0.7
Cc1cc(Cl)cc(Cl)c1OCCCCN(C)C | 1.3 | 16.6 | 21.5* | -4.3 | 3.9 | 2.9
CCOc1ccccc1OCC(=O)Nc1ccc(S(=O)(=O)N(C)C)cc1 | 1.0 | 6.4 | 47.1* | x | -6.0 | 1.3
CC1(C)C2CCC1(C)C(Nc1ccccc1)C2 (centres undefined) | 7.5 | 9.1 | -0.8 | 0.6 | 5.2 | -2.7
COc1ccc(CNC(=O)C[C@H]2CC[C@@H]3[C@@H](COc4ccc(NC(C)=O)cc4C(=O)N3C)O2)cc1 | x | x | x | 0.3 | x | x
COc1cc(/C=C2\CC/C(=C\c3cc(OC)c(O)c(OC)c3)C2=O)cc(OC)c1O | 61.7* | 4.8 | -2.8 | 49.3* | 1.0 | 33.5*
OC[C@@H]1[C@H](c2ccc(-c3cccnc3)cc2)[C@@H]2CN(CC3CCOCC3)CCCCN12 | x | x | x | -0.1 | x | x
O=C(N/N=C/c1ccoc1)c1ccccc1 | 1.2 | -0.7 | 4.0 | 23.1 | 1.8 | 2.0
O=C(O)c1ccc(NC(=O)C2CCN(S(=O)(=O)c3ccc4c(c3)OCCO4)CC2)cc1 | 2.0 | -0.3 | -3.1 | 4.1 | 3.8 | -1.4
CCOc1ccc(Cl)cc1-c1cc(C(=O)NCc2cc(C(F)(F)F)cc(C(F)(F)F)c2)[nH]n1 | -0.9 | -5.3 | 44.6* | -1.9 | 7.3 | 2.6
C[C@@H]1CN([C@@H](C)CO)C(=O)c2cc(C#Cc3cccc(F)c3)cnc2O[C@@H]1CN(C)C(=O)C1CCC1 | x | x | x | 4.1 | x | x
O=C(NCC1CC1)[C@H]1[C@H](CO)[C@H]2Cn3c(ccc(C4=CCCCC4)c3=O)[C@@H]1N2 | x | x | x | 1.4 | x | x
COc1ccc(Cc2c(-c3ccc(F)cc3)nc3ccc(C)cn23)c(C)c1 | x | 1.0 | 20.8* | -6.5 | 4.0 | -2.2
CN(C)C(=O)c1ccc(-c2ccc([C@H]3[C@@H](CO)N4CCCCN(C(=O)C5CCC5)C[C@@H]34)cc2)cc1 | x | x | x | 1.8 | x | x
SMILES | NSD2 inh | TDP2 inh | UHRF1 MBD2 ctr | CASP6 VEID inh | MBD2 inh | LEDGF integ inh
Cc1cccc(-n2c(C)nc3cc(C(=O)NCCN4CCOCC4)ccc32)c1 | 4.0 | 1.6 | 3.0 | 88.6* | 5.7 | 0.0
CC(CCc1ccccc1)NC(=O)CN1CCN(Cc2ccccc2)C1=O (centres undefined) | -2.1 | -4.0 | 2.5 | x | -0.1 | -2.2
COc1cccc(N2CCN(C(=O)c3ccc(CS(=O)c4ccccc4C)o3)CC2)c1 (centres undefined) | 0.0 | -11.4 | 0.9 | 1.7 | 1.7 | 2.3
O=C(Nc1cccc(F)c1)N1CC(=O)N2[C@@H](CO)[C@H](c3ccc(C#CC4CC4)cc3)[C@@H]2C1 | x | x | x | -1.4 | x | x
CN1CCN(C(=O)C[C@H]2C=C[C@H](NC(=O)c3ccc4c(c3)OCO4)[C@H](CO)O2)CC1 | x | x | x | 3.8 | x | x
Cc1c(NC(=O)/C(C#N)=C/c2ccc(-c3cc(Cl)ccc3Cl)o2)c(=O)n(-c2ccccc2)n1C | 1.5 | -1.6 | -2.3 | x | -2.6 | 0.7
O=C(C[C@H]1CC[C@H](NC(=O)c2cccnc2)[C@H](CO)O1)NCCN1CCCCC1 | x | x | x | -1.3 | x | x
S=C(Nc1ccc(Cl)cc1)NN1CCOCC1 | -0.7 | 6.4 | 30.4* | 1.7 | 9.8 | -0.3
CO[C@@H]1CC[C@H]2CCN(C)C(=O)CCCN(C)C(=O)c3cccc(C#N)c3OC[C@@H]1O2 | x | x | x | 6.7 | x | x
C[C@@H]1CCC2[C@](C)(CO)[C@@H](O)CC[C@]2(C)[C@@]12CC[C@@](CO)(CC(=O)O)O2 (some centres undefined) | 0.3 | -9.1 | 3.3 | 0.1 | 0.8 | -2.9
O=C(C[C@@H]1CC[C@H](NS(=O)(=O)c2ccccc2)[C@H](CO)O1)NCCN1CCCCC1 | x | x | x | -9.5 | x | x
CC1(C)CC(=O)C(C=Nc2cccnc2/N=C/C2=C(O)CC(C)(C)CC2=O)=C(O)C1 | -6.8 | 10.6 | -3.1 | 40.8* | -4.2 | -1.1
CN1C(=O)c2cc(NC(=O)c3ccccc3)ccc2OC[C@H]2O[C@H](CC(=O)O)CC[C@H]21 | x | x | x | 2.2 | x | x
O=C(C[C@H]1C=C[C@H](NC(=O)Nc2ccc(C(F)(F)F)cc2)[C@H](CO)O1)NCCN1CCCC1 | x | x | x | -2.0 | x | x
CCc1nc(Sc2nnnn2-c2ccccc2)c2c3c(sc2n1)CCCC3 | -0.4 | -4.4 | 41.8* | -3.4 | 2.3 | -5.3
CCC(C)NC(=O)C1CCN(S(=O)(=O)c2ccc3nc4c(c(C(=O)O)c3c2)CCCCC4)CC1 (centres undefined) | -1.9 | 10.7 | 0.9 | 0.1 | 1.8 | 0.9
O=C(Cc1ccc(S(=O)(=O)N2CCOCC2)s1)Nc1ccccc1Br | x | 0.3 | 29.1* | 8.7 | -4.6 | 2.5
Cc1ccn2c(Cc3ccccc3)c(-c3ccc(F)cc3)nc2c1 | x | 1.2 | 21.2* | 2.1 | 8.1 | -3.2
O=C(OCC(=O)N1CCCCC1)c1ccc2c(c1)C(=O)N(Cc1ccco1)C2=O | 4.9 | 3.0 | 3.0 | 2.9 | -0.8 | -0.7
CCN(CC)c1ccc(NS(=O)(=O)c2ccc(-c3ccc(=O)[nH]n3)o2)c(C)c1 | -4.2 | 4.4 | -6.4 | 9.0 | -1.3 | 14.8*
